From PubChem
eIF4H FP inh: inhibitors of RNA binding by human eIF4H; 290,000 tested, 0.94% active; Q15056; inhibition, % at 35 µM; eIF4H fluorescence polarization binding assay; AID 2012;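 further: calls also rest on retests at 20 µM and on dose response follow-up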
HCV core dimer: HCV core protein dimerization inhibition. 300,000 tested, 0.33% active. TR-FRET GST/Flag-core106 dimerization, 1536-well. inhibition, % at 5 µM;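 active means inhibition above the mean of all tested compounds plus 3 SD, set per screening campaign, cut at about 45% in these data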
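Assay system: GST-tagged and Flag-tagged HCV core protein residues 1-106 / Times: compound-protein-antibody incubation 4 h at 22.5 °C / Signal: time-resolved FRET, ex 340 nm, em 617 and 671 nm / Evaluation: % inhibition based on acceptor/donor emission ratio / Benchmarks: wells lacking GST-core106 and wells with excess unlabelled core106 / Repeats: singlicate, one well per compound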
HCV NS3 hel inh: blocks Hepatitis C virus NS3 helicase unwinding | NS3 helicase DNA unwinding, Cy5 molecular beacon fluorescence | inhibition, % at 10.9 µM | 290,000 tested, 0.56% active;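 active means inhibition above the mean of all tested compounds plus 3 SD, set per campaign, cut at about 35% in these data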;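 further: 0% = DMSO wells and 100% = thioflavine S control wells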
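System: Hepatitis C virus NS3 helicase domain fragment enzyme | Reagent: Annealed dual-labelled DNA beacon duplex, ATP-started | Compound dosing: 10.9 µM single point, 0.8% DMSO | Incubation: 1 h reaction at 25 °C, ATP-initiated | Technique: Cy5 fluorescence | Evaluation: Percent inhibition from t60/t0 fluorescence ratio | Benchmarks: Low DMSO, high thioflavine S at 110 µM | Replication: Singlicate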
FID counter: displaces DNA intercalator in HCV helicase counter-screen | 290,000 tested, 0.17% active | DNA fluorescent intercalator displacement, fluorescence | inhibition, % at 7.9 µM; in the data active means inhibition above about 37%;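 further: 0% = vehicle and 100% = reference compound; higher means more ethidium bromide displaced from hairpin DNA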
PABP1 MLLE inh: inhibitors of microRNA-mediated deadenylation, human PABP1 MLLE binding; inhibition, % at 20 µM; AID 588489; 360,000 tested, 0.36% active; GST-MLLE / FITC-PAM2 fluorescence polarization; in the data active means inhibition above about 35%, passing the limit was not always enough;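 further: plate controls were DMSO wells with GST-MLLE for no effect and wells lacking GST-MLLE protein for full effect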
Target sequence (P11940 whole entry, looked up): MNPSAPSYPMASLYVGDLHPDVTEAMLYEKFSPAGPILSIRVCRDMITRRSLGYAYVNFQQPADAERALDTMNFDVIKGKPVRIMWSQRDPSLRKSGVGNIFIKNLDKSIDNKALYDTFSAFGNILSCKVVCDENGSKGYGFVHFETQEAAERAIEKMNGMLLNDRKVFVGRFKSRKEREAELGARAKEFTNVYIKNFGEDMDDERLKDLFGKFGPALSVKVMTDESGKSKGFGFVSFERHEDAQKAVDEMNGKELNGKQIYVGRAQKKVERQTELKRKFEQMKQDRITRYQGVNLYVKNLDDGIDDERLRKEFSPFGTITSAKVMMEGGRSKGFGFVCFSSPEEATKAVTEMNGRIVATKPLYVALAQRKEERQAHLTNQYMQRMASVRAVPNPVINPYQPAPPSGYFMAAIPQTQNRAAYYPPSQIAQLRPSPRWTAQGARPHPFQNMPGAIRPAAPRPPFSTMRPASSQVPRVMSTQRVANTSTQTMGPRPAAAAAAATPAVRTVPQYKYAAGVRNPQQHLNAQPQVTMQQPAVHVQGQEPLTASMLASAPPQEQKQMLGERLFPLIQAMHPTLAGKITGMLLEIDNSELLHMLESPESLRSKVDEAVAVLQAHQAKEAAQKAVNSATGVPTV
PABP polyA inh: blocks human PABP binding to poly(A) RNA | fluorescence polarization | P11940 | inhibition, % at 35 µM | AID 2014 | 290,000 tested, 1% active;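 further: calls also rest on retests at 20 µM and on dose response follow-up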
* hit, by the source's call; ? = inconclusive; nt = no result shown; + = active, no number. Only some compounds are listed: those with a hit (about 2% of all), similar ones and a draw of the others. Unless noted, how the calls were made is not given here.

SMILES	eIF4H FP inh	HCV core dimer	HCV NS3 hel inh	FID counter	PABP1 MLLE inh	PABP polyA inh
C=CCn1c(-c2cc(OC)c(OC)c(OC)c2)n[nH]c1=S	12	5	-4	-8	-24	3
CCN(CCC#N)c1ccc(/C=N/Nc2nc(C)cc(=O)[nH]2)c(C)c1	2.2*	-9	6	-4	0	63*
CC(C)(C)c1ccc(CC(=O)N2CCC2(C)C(=O)NS(=O)(=O)c2ccc(Cl)cc2)cc1 (stereo unspecified)	nt	nt	nt	nt	-6	nt
Cc1cc(/C=N/NC(=O)Cn2c3ccccc3c(=O)c3ccccc32)c(C)n1-c1ccccc1	-4	62*	20	-6	-6	0
C=CCc1c(C)nc(-c2ccccc2)nc1N/N=C/c1ccccc1	-4	-2	-13	-6	-15	13
Cn1cc(Cc2ccc(C(=O)N3CCN(Cc4ccccc4)CC3)cn2)c2ccccc21	nt	nt	nt	nt	8	nt
COCCCNC(=O)c1cccn2c(=O)c3cc4ccccc4cc3nc12	20	4	-15	14	36	67*
Cc1sc2ncnc(SCC#N)c2c1C	37*	17	4	5	-6	112
Nc1ccc2oc3ccc(N)cc3c(=O)c2c1	79*	4	1	-2	16	60*
O=C(NCCc1ccccc1)c1ccc2nc(-c3ccco3)c(-c3ccco3)nc2c1	88*	65*	23	-18	16	90*
CN(C)c1cc(NC(=O)CNC(C)(C)C)c2ccccc2n1	6	1	-12	53*	-1	33
CCCC(=O)Nc1nnc(-c2ccco2)s1	24	2	-5	-2	11	0
CCC(=O)c1ccc(OCc2ccc(C(=O)OC)cc2)c(OC)c1	-2	5	3	-7	1	-4
O=C(CNc1ccc2ccccc2c1)N/N=C/c1ccc(OC(=O)/C=C/c2ccco2)cc1	71*	26	12	-10	-32	+
CC(CCc1ccccc1)NC(=O)COC(=O)c1cccnc1Cl (stereo unspecified)	nt	nt	nt	nt	-37	nt
COc1c(N)c2c(c([N+](=O)[O-])c1OC)C(=O)OC2	nt	nt	nt	nt	-5	nt
CCn1c2ccccc2c2cc(NC(=O)Cc3ccc(S(=O)(=O)N4CCOCC4)s3)ccc21	1	60*	-26	10	-55	5
CC1CCCC(NCC(O)COC(c2ccc(F)cc2)c2ccc(F)cc2)C1C (stereo unspecified)	13	-1	-73	46*	5	27
CC(C(=O)c1ccc(Br)cc1)[n+]1cccc(NC(=O)c2ccccc2)c1 (stereo unspecified)	-12	-5	-27	3	7	7
CC(C)(C)S(=O)(=O)N1Cc2cc(CO)cc(CCO)c2[C@@H]1CCO	nt	nt	nt	nt	4	nt
CC(=Nc1ccccc1)C1=C(O)C(Cc2cccc(F)c2)NC1=O (stereo unspecified)	nt	nt	nt	nt	-4	nt
COC(=O)C1CCN(C(=O)COC(=O)c2cccc(NS(=O)(=O)c3ccccc3)c2)CC1	nt	-1	nt	nt	-20	nt
CC(=O)Nc1ccc(NC(=O)Cc2ccc(S(=O)(=O)N3CCCCC3)s2)cc1	16	60*	13	-9	-13	-14
CN1CCN(S(=O)(=O)c2cccc(C(=O)Nc3ccc(Br)cc3Br)c2)CC1	-1	1	-62	10	-6	10
CCC1(C)Cc2nc3sc(C(=O)O)c(N)c3cc2CO1 (stereo unspecified)	12*	14	-2	-6	-6	71*
SMILES	eIF4H FP inh	HCV core dimer	HCV NS3 hel inh	FID counter	PABP1 MLLE inh	PABP polyA inh
S=C(NCCCN1CCOCC1)NCCCN1CCOCC1	-11	-2	-8	10	41*	2
CN1Cc2c(N3CCOCC3)nc(SCc3ccccc3)c(C#N)c2CC1(C)C	?	3	-12	5	40*	?
CCCOc1ccc(/C=C2/C(=O)ON=C2C)cc1OCC	-9	10	16	-1	21	2
C=CCn1c(-c2cccc(OC)c2OC)n[nH]c1=S	0	-3	-10	-7	-23	?
CCCCNC(=O)c1cccnc1SCC(=O)Nc1ccccc1OC	-10	2	-6	-7	7	2
CC(C)CC1C(=O)N(Cc2cn(Cc3ccco3)nn2)CCS(=O)(=O)N1Cc1ccc(-c2ccccc2)cc1 (stereo unspecified)	nt	nt	nt	nt	0	nt
Cc1cccc(CSc2ccc(-c3ccco3)nn2)c1	52*	13	10	-11	17	59*
Cc1c(C(O)CN2CCN(Cc3ccc4c(c3)OCO4)CC2)c2ccccc2n1C (stereo unspecified)	82*	0	-20	-7	-4	81*
CCc1nc2sc3ccccc3c(=O)c2c(=O)n1Cc1ccco1	69*	1	22	-13	15	68*
O=c1oc2ccc3ccccc3c2cc1-c1nnc(-c2ccccc2)o1	11	10	-6	0	0	9
CC(C)c1ccc(C(=O)NNC(=O)C2C3CCC(C3)C2C(=O)O)cc1 (stereo unspecified)	-5	2	-4	-19	nt	3
O=C(c1cncc(Br)c1)N1CCN(S(=O)(=O)c2ccc3ccccc3c2)CC1	nt	nt	nt	nt	-18	nt
COc1coc(C(O)C[N+](=O)[O-])cc1=O (stereo unspecified)	17	9	0	-4	-37	-4
CC(=O)c1c(C)oc2ccc(NS(=O)(=O)c3ccc(C)cc3)cc12	7	-10	8	-15	0	12
Cc1cscc(C)c1=S	nt	nt	nt	nt	38*	nt
CCOC(=O)c1c(NC(=O)c2ccccc2)sc2c1CCc1ccccc1-2	8	2	4	-4	43*	13
Cc1cc(C)c(O)c(NC(=S)NC(=O)Cc2ccccc2)c1	-7	2	-8	-15	42*	11
CCCCNC(=O)C1(C)CCCCN1C(=O)c1cc2ccccc2s1 (stereo unspecified)	nt	nt	nt	nt	3	nt
O=C(NC(=S)N1CCN(Cc2ccc3c(c2)OCO3)CC1)c1cccc(Br)c1	+	-9	-14	-18	8	58*
O=C1/C(=C/c2ccco2)SC(=S)N1CCC(=O)N1CCCCC1CCO (stereo unspecified)	nt	10	9	-35	8	nt
COc1ccc(C(=O)NCc2ccc3c(c2)cc(C)n3C)cc1	49	-3	-12	-21	51*	24
CC1CCN(c2ccccc2NC(=S)NC(=O)c2cccs2)CC1	-3	9	2	-10	35	-5
Cc1cccc2cc3c(N)c(C#N)sc3nc12	12	-33	12	0	35	8
O=C1CCCC(O)=C1Sc1ccccc1C(=O)O	87*	5	9	0	9	51
CS(=O)(=O)Nc1nc2n(n1)C(c1ccccc1)C=C(c1ccc(Br)cc1)N2 (stereo unspecified)	76*	18	12	-25	147	11*
CCN(CC)C(=O)C1=C(C)N(CCC2=CCCCC2)C(=O)C(CC(=O)NCc2ccco2)C1 (stereo unspecified)	nt	nt	nt	nt	3	nt
CCCC1C(c2ccc(OC)cc2)C(C#N)(C#N)C2(C#N)CC1(N)NC2=O (stereo unspecified)	58	2	-5	1	0	42*
